This note sets out measurements from ChEMBL document CHEMBL1131335, “Modulation of receptor and receptor subtype affinities using diastereomeric and enantiomeric monosaccharide scaffolds as a means to structural and biological diversity. A new route to ether synthesis” (J Med Chem, 1998).

For experiment [1], the target named is T1, Substance-P receptor (Homo sapiens, UniProt P25103). The experiment can be described thus: Binding affinity was measured for Tachykinin receptor 1; Did not bind.
In another experiment the target is Somatostatin receptor. Put plainly: Binding affinity was measured for SRIF receptor on AtT-20 mouse pituitary cells. The class given is cell-based. Particulars: pituitary gland cell; call rule not given here.
The target in experiment [2] is T1, Substance-P receptor. The experiment can be described thus: Binding affinity was measured for Tachykinin receptor 1.
The target in experiment [3] is Somatostatin receptor type 1 (Homo sapiens, UniProt P30872). Put plainly: Binding affinity for human receptor subtype hSSTR1. An outline of the steps: (§1)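 Radioligand competition on membranes from CHO-K1 cells expressing hSSTR1–5, in 50 mM Tris-HCl pH 7.8 with 1 mM EGTA, 5 mM MgCl2 and protease inhibitors (leupeptin, pepstatin, bacitracin, aprotinin). Compounds ran 0.01–10,000 nM as seven-point full-log titrations, in triplicate, in at least two separate experiments. Incubation was 45 min at room temperature, then filtration onto PEI-pretreated GF/C filters and scintillation counting.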
Somatostatin receptor type 1, sequence (P30872 whole entry): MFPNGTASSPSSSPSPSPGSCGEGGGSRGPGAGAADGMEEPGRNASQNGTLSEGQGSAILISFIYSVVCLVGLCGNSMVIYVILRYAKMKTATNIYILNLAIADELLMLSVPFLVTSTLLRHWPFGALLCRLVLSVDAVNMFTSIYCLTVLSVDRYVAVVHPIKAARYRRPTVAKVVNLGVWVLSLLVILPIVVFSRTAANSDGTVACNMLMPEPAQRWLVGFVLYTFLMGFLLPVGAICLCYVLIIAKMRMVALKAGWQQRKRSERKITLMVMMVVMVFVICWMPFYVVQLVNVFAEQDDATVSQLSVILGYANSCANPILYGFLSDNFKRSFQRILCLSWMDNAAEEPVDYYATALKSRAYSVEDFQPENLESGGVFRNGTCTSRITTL

In experiment [4] the target is Somatostatin receptor type 4 (Homo sapiens, UniProt P31391). Put plainly: Binding affinity for human receptor subtype hSSTR4. The method in brief: (§2)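 Radioligand competition on membranes from CHO-K1 cells expressing hSSTR1–5, in 50 mM Tris-HCl pH 7.8 with 1 mM EGTA, 5 mM MgCl2 and protease inhibitors (leupeptin, pepstatin, bacitracin, aprotinin). Tracer was [125I-Tyr11]SRIF-14 at 0.1 nM final. Compounds ran 0.01–10,000 nM as seven-point full-log titrations, in triplicate, in at least two separate experiments. Incubation was 45 min at room temperature, then filtration onto PEI-pretreated GF/C filters and scintillation counting.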
Somatostatin receptor type 4, sequence (P31391 whole entry): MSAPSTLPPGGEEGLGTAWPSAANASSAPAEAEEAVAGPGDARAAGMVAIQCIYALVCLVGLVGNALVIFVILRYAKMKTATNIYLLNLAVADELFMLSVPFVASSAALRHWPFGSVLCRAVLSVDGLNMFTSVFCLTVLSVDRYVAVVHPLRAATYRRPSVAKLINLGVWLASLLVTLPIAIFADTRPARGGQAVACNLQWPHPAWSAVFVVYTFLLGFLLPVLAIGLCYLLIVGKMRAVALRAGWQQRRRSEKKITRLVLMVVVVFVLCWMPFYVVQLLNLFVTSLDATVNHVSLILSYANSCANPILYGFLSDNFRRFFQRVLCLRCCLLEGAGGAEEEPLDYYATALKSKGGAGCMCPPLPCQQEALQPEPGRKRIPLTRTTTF

Experiment [5] concerns the target Somatostatin receptor type 2 (Homo sapiens, UniProt P30874). The experiment can be described thus: Binding affinity for human receptor subtype hSSTR2. The method in brief:
as §1

Experiment [6] addresses Somatostatin receptor type 3 (Homo sapiens, UniProt P32745). Put plainly: Binding affinity for human receptor subtype hSSTR3. The method in brief:
as §2

In experiment [7] the target is T2, Somatostatin receptor type 5 (Homo sapiens, UniProt P35346). The experiment can be described thus: Binding affinity for human receptor subtype hSSTR5. An outline of the steps:
as §1

Experiment [8] concerns the target T2, Somatostatin receptor type 5. The experiment can be described thus: Binding affinity for human receptor subtype hSSTR5.; Did not bind. An outline of the steps:
as §2

pIC50, pKi: −log10 of the molar value.

T1 sequence (P25103 whole entry): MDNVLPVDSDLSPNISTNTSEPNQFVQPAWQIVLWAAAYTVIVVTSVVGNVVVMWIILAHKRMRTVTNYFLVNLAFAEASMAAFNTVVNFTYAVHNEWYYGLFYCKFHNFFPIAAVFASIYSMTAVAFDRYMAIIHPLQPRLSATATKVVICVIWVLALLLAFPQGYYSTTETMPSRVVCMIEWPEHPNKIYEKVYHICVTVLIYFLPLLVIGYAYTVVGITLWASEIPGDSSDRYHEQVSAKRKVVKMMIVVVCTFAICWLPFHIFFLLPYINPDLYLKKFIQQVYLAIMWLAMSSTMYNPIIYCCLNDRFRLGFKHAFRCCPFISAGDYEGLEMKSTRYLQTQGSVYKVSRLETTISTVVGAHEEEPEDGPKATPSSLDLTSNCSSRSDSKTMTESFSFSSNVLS
T2 sequence (P35346 whole entry): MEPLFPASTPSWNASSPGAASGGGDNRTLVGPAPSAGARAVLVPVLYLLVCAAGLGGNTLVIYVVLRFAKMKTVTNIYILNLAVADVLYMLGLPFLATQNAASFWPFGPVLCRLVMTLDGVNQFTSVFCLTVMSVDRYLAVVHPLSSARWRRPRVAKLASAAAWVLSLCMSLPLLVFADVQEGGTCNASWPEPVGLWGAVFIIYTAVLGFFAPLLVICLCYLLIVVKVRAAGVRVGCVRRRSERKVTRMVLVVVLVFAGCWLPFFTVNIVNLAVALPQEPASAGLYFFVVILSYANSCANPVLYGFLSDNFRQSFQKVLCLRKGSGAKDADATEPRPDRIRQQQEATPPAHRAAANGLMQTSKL
Somatostatin receptor type 3, sequence (P32745 whole entry): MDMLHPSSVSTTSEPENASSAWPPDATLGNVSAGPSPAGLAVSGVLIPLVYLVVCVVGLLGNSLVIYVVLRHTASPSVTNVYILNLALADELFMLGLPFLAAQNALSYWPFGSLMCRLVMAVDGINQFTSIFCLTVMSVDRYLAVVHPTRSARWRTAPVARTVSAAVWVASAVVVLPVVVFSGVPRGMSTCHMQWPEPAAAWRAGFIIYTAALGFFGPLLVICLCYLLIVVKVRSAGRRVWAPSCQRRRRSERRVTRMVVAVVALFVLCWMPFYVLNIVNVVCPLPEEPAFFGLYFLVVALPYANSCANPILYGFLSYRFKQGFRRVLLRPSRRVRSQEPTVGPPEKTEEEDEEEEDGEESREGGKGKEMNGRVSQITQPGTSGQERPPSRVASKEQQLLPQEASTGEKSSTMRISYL
Somatostatin receptor type 2, sequence (P30874 whole entry): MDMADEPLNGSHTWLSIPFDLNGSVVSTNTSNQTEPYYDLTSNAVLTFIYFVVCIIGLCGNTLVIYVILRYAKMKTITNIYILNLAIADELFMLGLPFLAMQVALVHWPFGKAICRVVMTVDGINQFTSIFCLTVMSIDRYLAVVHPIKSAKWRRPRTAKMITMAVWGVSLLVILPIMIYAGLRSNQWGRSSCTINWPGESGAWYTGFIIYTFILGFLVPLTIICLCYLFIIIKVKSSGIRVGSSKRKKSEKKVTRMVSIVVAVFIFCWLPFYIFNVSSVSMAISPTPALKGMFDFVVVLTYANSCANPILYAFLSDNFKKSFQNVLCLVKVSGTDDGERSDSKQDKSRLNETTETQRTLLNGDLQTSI

As usually defined, the IC50 is the point on the concentration scale where inhibition reaches its midpoint. Read a high IC50 as weaker potency. In the case of `CC(=O)NCCCCCOC[C@H]1O[C@@H](OCCc2c[nH]c3ccccc23)[C@H](OCc2ccc3ccccc3c2)[C@@H](OCc2ccccc2)[C@@H]1OCc1ccccc1`, the IC50 result at Substance-P receptor [1] was “Not Active”.
In turn, `NCCCCCOC[C@H]1O[C@@H](OCCc2c[nH]c3ccccc23)[C@H](OCc2ccccc2)C[C@@H]1OCc1ccccc1` displayed an IC50 on Somatostatin receptor of 8400 nM.
In general, pIC50 refers to −log10 of the IC50, conventionally taken in molar units. Read a high pIC50 as a small IC50. On Substance-P receptor [2], `CC(=O)NCCCCCOC[C@H]1O[C@@H](OCCc2c[nH]c3ccccc23)[C@H](OCc2ccc(F)cc2)[C@@H](OCc2ccccc2)[C@@H]1OCc1ccccc1` gave a pIC50 of 6.68.
The molecule `OCCCCCNC[C@H]1O[C@@H](OCCc2c[nH]c3ccccc23)[C@H](OCc2ccccc2)[C@@H](OCc2ccccc2)[C@@H]1OCc1ccccc1` had an IC50 on Somatostatin receptor of 14000 nM.
For orientation: pKi means the negative decadic logarithm of the Ki, by convention in mol/L. High values mean a small Ki, low ones a large Ki. `NCCCCCNC[C@H]1O[C@@H](OCCc2c[nH]c3ccccc23)[C@H](OCc2ccccc2)[C@@H](OCc2ccccc2)[C@@H]1OCc1ccccc1`: the pKi was 5.68 in experiment [3]; 6.30 in experiment [4]; 6.22 in experiment [5]; 6.22 in experiment [6]; 5.89 in [7]. Further, the IC50 on Somatostatin receptor was determined as 13000 nM.
`Fc1ccc(COC[C@H]2O[C@@H](OCCc3c[nH]c4ccccc34)[C@H](OCc3ccc4ccccc4c3)[C@@H](OCc3ccccc3)[C@@H]2OCc2ccccc2)cc1`: the IC50 result on Substance-P receptor [1] was “Not Active”.
As for `Fc1ccc(CO[C@H]2[C@H](OCCc3c[nH]c4ccccc34)O[C@H](COCc3ccc4ccccc4c3)[C@@H](OCc3ccccc3)[C@@H]2OCc2ccccc2)cc1`, the IC50 result at Substance-P receptor [1] is listed as “Not Active”.
Turning to `NCCCCCCOC[C@H]1O[C@@H](OCCc2c[nH]c3ccccc23)[C@H](OCc2ccccc2)C[C@@H]1OCc1ccccc1`, at Somatostatin receptor, the IC50 is 7000 nM.
For the molecule `NCCCCCOC[C@@H]1O[C@H](OCCc2c[nH]c3ccccc23)[C@H](OCc2c[nH]cn2)[C@H](OCc2ccccc2)[C@H]1OCc1ccccc1`, the Ki entry in [8] is recorded as “Not Active”.
`Fc1ccc(OC[C@H]2O[C@@H](OCCc3c[nH]c4ccccc34)[C@H](OCc3ccc4ccccc4c3)[C@@H](OCc3ccccc3)[C@@H]2OCc2ccccc2)cc1`: at Substance-P receptor [1], the IC50 entry is listed as “Not Active”.
At Somatostatin receptor, `NCCCCCOC[C@H]1O[C@@H](CCc2c[nH]c3ccccc23)[C@H](OCc2ccccc2)[C@@H](OCc2ccccc2)[C@@H]1OCc1ccccc1` showed an IC50 of 22000 nM.
The same measure, in the same setting: the figure for `NCCCCCOC[C@H]1O[C@@H](OCCc2c[nH]c3ccccc23)[C@H](OCc2c[nH]cn2)C[C@@H]1OCc1ccccc1` is 4100 nM; for `CO[C@@H]1O[C@H](COCCCCCN)[C@@H](OCc2ccccc2)[C@H](OCc2c[nH]cn2)[C@H]1OCc1ccccc1` it is 5600 nM.
`CO[C@@H]1O[C@H](COCCCCCN)[C@@H](OCc2ccccc2)[C@H](OCc2ccccc2)[C@H]1OCc1ccccc1` displayed an IC50 on Somatostatin receptor of 5900 nM.
Regarding `OCCCCCCNC[C@H]1O[C@@H](OCCc2c[nH]c3ccccc23)[C@H](OCc2ccccc2)C[C@@H]1OCc1ccccc1`, the IC50 at Somatostatin receptor came out at 5100 nM.
On Substance-P receptor [2], `C[C@@H](O)[C@@H]1NC(=O)[C@H](Cc2ccc(F)cc2)NC(=O)[C@@H](Cc2c[nH]c3ccccc23)NC(=O)[C@H](Cc2ccc3ccccc3c2)NC(=O)[C@@H]2CCCN2C(=O)[C@H](Cc2ccccc2)NC1=O` had a pIC50 of 7.19.
